Data published in ChEMBL document CHEMBL4431346, “2-Oxoamide inhibitors of cytosolic group IVA phospholipase A2 with reduced lipophilicity” (Bioorg Med Chem, 2016).

Assays:
[1] = biological target: T1, Cytosolic phospholipase A2 (Homo sapiens) (UniProt P47712); assay: Inhibition of human group 4A cPLA2 using PAPC/[14C]-labeled PAPC as substrate at 0.091 mole fraction after 30 mins by mixed micelle-based assay relative to control
T1 sequence (whole entry): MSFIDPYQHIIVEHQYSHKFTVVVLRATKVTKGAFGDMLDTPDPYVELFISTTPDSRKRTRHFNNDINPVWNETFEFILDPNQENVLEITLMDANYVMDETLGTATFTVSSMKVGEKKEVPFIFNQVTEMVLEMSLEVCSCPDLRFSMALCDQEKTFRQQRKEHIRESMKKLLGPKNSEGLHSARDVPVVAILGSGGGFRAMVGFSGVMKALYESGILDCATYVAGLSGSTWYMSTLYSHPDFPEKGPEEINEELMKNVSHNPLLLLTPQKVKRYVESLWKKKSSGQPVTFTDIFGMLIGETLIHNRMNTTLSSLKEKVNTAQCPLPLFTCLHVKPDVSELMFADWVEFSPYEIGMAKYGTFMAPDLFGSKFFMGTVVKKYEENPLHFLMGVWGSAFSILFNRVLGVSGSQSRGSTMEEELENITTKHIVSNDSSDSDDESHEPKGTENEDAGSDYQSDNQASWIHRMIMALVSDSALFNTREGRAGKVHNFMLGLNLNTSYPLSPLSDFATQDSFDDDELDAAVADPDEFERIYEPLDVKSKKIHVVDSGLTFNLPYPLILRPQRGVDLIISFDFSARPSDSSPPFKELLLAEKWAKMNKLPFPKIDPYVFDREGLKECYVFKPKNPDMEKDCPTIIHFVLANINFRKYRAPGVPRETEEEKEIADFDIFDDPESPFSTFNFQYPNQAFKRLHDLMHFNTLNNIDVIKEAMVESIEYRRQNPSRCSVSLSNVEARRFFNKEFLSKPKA
Summary of the method: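 Screened at 0.091 mole fraction inhibitor against human GIVA cPLA2. Micelles: 400 μM Triton X-100, 97 μM PAPC, 1.8 μM 14C-PAPC, 3 μM PIP2 in 100 mM HEPES pH 7.5 with 90 μM CaCl2, 2 mM DTT and 0.1 mg/ml BSA. Average percent inhibition is reported; 25% or less is designated N.D.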

[2] = biological target: T2, 85/88 kDa calcium-independent phospholipase A2 (Homo sapiens) (UniProt O60733); assay: Inhibition of human group 6A iPLA2 using PAPC/[14C]-labeled PAPC as substrate at 0.091 mole fraction after 30 mins by mixed micelle-based assay relative to control
T2 sequence (whole entry): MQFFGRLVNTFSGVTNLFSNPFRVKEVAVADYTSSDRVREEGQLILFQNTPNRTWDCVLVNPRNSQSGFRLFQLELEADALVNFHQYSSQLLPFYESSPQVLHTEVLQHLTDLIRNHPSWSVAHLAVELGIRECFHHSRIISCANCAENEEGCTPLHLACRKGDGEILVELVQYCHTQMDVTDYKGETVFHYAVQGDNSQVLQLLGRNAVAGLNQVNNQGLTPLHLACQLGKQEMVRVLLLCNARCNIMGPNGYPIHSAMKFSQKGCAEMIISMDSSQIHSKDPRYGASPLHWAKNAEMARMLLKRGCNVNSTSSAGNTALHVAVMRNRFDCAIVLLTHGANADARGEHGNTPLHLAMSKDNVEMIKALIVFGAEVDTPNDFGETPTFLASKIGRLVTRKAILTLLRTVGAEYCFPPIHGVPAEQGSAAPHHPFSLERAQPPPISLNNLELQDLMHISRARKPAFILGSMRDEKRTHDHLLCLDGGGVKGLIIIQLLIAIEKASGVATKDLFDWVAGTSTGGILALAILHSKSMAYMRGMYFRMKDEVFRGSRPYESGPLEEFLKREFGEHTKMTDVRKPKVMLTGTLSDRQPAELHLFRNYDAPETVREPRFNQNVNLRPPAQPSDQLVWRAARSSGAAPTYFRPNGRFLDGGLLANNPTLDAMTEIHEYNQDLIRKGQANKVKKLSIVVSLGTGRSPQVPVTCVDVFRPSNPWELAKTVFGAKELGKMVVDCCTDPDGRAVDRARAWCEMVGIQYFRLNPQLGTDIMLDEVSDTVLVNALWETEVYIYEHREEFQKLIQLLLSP
Summary of the method: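 Human GVIA iPLA2 was single-point screened at 0.091 inhibitor mole fraction. Micelles: 400 μM Triton X-100, 98.3 μM PAPC, 1.7 μM 14C-PAPC in 100 mM HEPES pH 7.5, 2 mM ATP, 4 mM DTT. Average percent inhibition is given; 25% or less is treated as no inhibition (N.D.).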

[3] = species: Homo sapiens; assay: Inhibition of human group 5 sPLA2 using PAPC/[14C]-labeled PAPC as substrate at 0.091 mole fraction after 30 mins by mixed micelle-based assay relative to control
Summary of the method: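 Human GV sPLA2 was tested at 0.091 mole fraction inhibitor in mixed micelles of 400 μM Triton X-100, 98.3 μM PAPC and 1.7 μM 14C-labeled PAPC. Average percent inhibition is reported; 25% or less is designated N.D.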

[4] = biological target: T1, Cytosolic phospholipase A2 (Homo sapiens); assay: Inhibition of human group 4A cPLA2 using PAPC/[14C]-labeled PAPC as substrate after 30 mins by mixed micelle-based assay
Summary of the method: (§1)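 Human GIVA cPLA2 in mixed micelles: 400 μM Triton X-100, 97 μM PAPC, 1.8 μM 14C-labeled PAPC and 3 μM PIP2. Buffer was 100 mM HEPES pH 7.5 with 90 μM CaCl2, 2 mM DTT and 0.1 mg/ml BSA. XI(50) is the inhibitor mole fraction in the total substrate interface giving 50% inhibition. It was measured only for compounds exceeding 85% inhibition at the 0.091 screen.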

[5] = biological target: T1, Cytosolic phospholipase A2 (Homo sapiens); assay: Inhibition of human group 4A cPLA2 using PAPC as substrate preincubated for 5 mins with substrate followed by enzyme addition for 30 mins by mixed micelle-based assay; summary of the method: as §1
[6] = biological target: T2, 85/88 kDa calcium-independent phospholipase A2 (Homo sapiens); assay: Inhibition of human group 6A iPLA2 using PAPC as substrate preincubated for 5 mins with substrate followed by enzyme addition for 30 mins by mixed micelle-based assay
Summary of the method: (§2)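 For human GVIA iPLA2, micelles held 400 μM Triton X-100, 98.3 μM PAPC and 1.7 μM 14C-PAPC. Buffer was 100 mM HEPES pH 7.5 with 2 mM ATP and 4 mM DTT. XI(50) is the inhibitor mole fraction in the total substrate interface causing 50% inhibition. It was determined for compounds exceeding 85% inhibition at 0.091 mole fraction.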

[7] = biological target: T1, Cytosolic phospholipase A2 (Homo sapiens); assay: Inhibition of human group 4A cPLA2 using [14C]-labeled PAPC as substrate after 30 mins by mixed micelle assay based liquid scintillation counting; summary of the method: as §1
[8] = biological target: T2, 85/88 kDa calcium-independent phospholipase A2 (Homo sapiens); assay: Inhibition of human group 6A iPLA2 using PAPC/[14C]-labeled PAPC as substrate after 30 mins by mixed micelle-based assay; summary of the method: as §2

inhibition [1] [%] | inhibition [2] [%] | inhibition [3] [%] | XI50 (mole fraction) [4] | XI50 (mole fraction) [5] | XI50 (mole fraction) [6] | XI50 (mole fraction) [7] | XI50 (mole fraction) [8] | SMILES
< 25 | < 25 | < 25 |  |  |  |  |  | CCOC(=O)CCCNC(=O)C(=O)CCCCCCCCCCCC(=O)O
> 85 | < 25 | < 25 | 0.023 |  |  |  |  | CCCCCCCCc1ccc(OCCCC(=O)C(=O)NCCCC(=O)O)cc1
 |  |  |  | 0.022 | 0.027 |  |  | CCCCCCCCCCCCCCC(=O)C(=O)NCCCC(=O)OCC
> 85 | < 25 | < 25 | 0.016 |  |  |  |  | CCCCCCOc1ccc(CCCCC(=O)C(=O)NCCCC(=O)O)cc1
88 | 82.5 | < 25 | 0.013 |  |  |  |  | CCCCCCOc1ccc(OCCCC(=O)C(=O)NCCCCC(=O)O)cc1
 |  |  |  |  |  | 0.036 |  | CCCCC/C=C\C/C=C\C/C=C\C/C=C\CCCC(=O)C(F)(F)F
< 25 | < 25 | < 25 |  |  |  |  |  | Cc1ccc(S(=O)(=O)NCCCCCCCCCCC(=O)C(=O)NCCCC(=O)O)cc1
63.6 | 81.1 | < 25 |  |  |  |  |  | CCCCCCOc1ccc(OCCCC(=O)C(=O)NCCCC(=O)O)cc1
59.3 | < 25 | < 25 |  |  |  |  |  | CCOC(=O)CCCNC(=O)C(=O)CCCCCCCCCCNS(=O)(=O)c1ccc(C)cc1
> 85 | 95.1 | 33.8 | 0.02 |  |  |  | 0.013 | CCCCCCOc1ccc(CCCCC(=O)C(=O)NCCCC(=O)OCC)cc1
49.3 | 94.7 | 40.6 |  |  |  |  | 0.014 | CCCCCCCCc1ccc(OCCCC(=O)C(=O)NCCCC(=O)OCC)cc1
 | < 25 |  |  | 0.024 |  |  |  | CCCCCCCCCCCCCCC(=O)C(=O)NCCCC(=O)O
